In PubChem BioAssay:
Active and inactive are the calls of the source.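 How the source made its calls, unless noted: active means viability at or below 30% in both replicate assays; inconclusive means viability at or below 30% in just one of the two assays; inactive means the rest.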

Key:
[1] = reduced viability of SK-BR-3 breast cancer cells – cell-based, 24 h, human, pilot screen (AID 572;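 active means viability at or below 10% of carrier control in both of two separate runs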;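 further: compound exposure lasted between 18 and 24 h rather than exactly 24 h; 100% = carrier-treated control wells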); conditions: SK-BR-3 viability, CellTiter-Glo luminescence, at 10 µM, stronger effect = lower value
[2] = HUVEC growth inhibition – cell-based, human, primary screen (AID 575); conditions: HUVEC proliferation, CellTiter-Glo luminescence, 72 h; at 10 µM; stronger effect = lower value;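 further: 100% = median of untreated cell wells with 0.1% DMSO on each plate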
Procedure, shortened: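 system = HUVEC primary cells | amount = 1250 cells/well | buffer or medium = supplemented EBM, 2% fetal bovine serum | dosing = single-point 10 µM, DMSO 0.1% final | times = 72 h compound incubation | detection = CTG luminescence | read-out = % viability relative to median vehicle-well signal on each plate | control set = vehicle and MePR control wells | format = collagen-coated 384-well format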

[3] = H69AR cell proliferation blockers – human, duplicate replicates, primary screen (AID 580;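 active means viability at or under a set limit in both replicates, limit being median viability minus 3 SD, cut at about 48% in these data, passing the limit was not always enough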;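 further: 100% = mean luminescence of untreated wells and 0% = no signal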); conditions: H69AR lung tumor cells viability, ATP luminescence, 72 h; at 10 µM; stronger effect = lower value
[4] = MRP1 drug-resistance reversers in H69AR cells – cell-based, doxorubicin co-treatment, pilot screen (AID 601;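 active means viability loss from added drug above about 55%, and viability with drug at most 40%, in both replicates, limit read from the data, passing the limit was not always enough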); conditions: CellTiter-Glo, 72 h, at 10 µM; for differential viability (reversal): stronger effect = higher value
[5] = yeast transport mutant growth inhibition pilot in 384-well plates, post-Golgi transport modulator project (AID 636; in the data active means inhibition above about 31%); conditions: absorbance 615 nm, about 18 h, stronger effect = higher value
[6] = growth suppression of yeast trafficking mutant, preliminary HTS, modulators of trafficking downstream of Golgi apparatus project, 1536-format plate, OD 615 nm (AID 637; in the data active means inhibition above about 30%); conditions: yeast transport mutant growth, absorbance 615 nm, 18 h; stronger effect = higher value
[7] = H69AR cells + 2 uM doxorubicin, measured here: viability with 2 uM doxorubicin, stronger effect = lower value
[8] = H69AR cells, compound alone cytotoxicity

Structure (SMILES)	viability [1]	viability [2]	viability [3]	differential viability (reversal) ([4]; H69AR cells + 2 uM doxorubicin)	viability [4, 7] [%]	viability [4, 8] [%]	inhibition [5]	inhibition [6]
COc1ccc(/C=N/n2c(SC)nnc2-c2ccccc2)cc1C	116% (inactive)	75.5% (inactive)	20.7% (active)	-58.1% (inactive)	78.8	20.7	0.93% (inactive)	9.27% (inactive)
COc1cccc(NC(=O)COC(=O)c2cccnc2)c1	91% (inactive)	83.9% (inactive)	91.1% (inactive)	5.84% (inactive)	85.3	91.1	-4.93% (inactive)	4.35% (inactive)
Cc1cccc(-n2c(SCc3cc(=O)n4ccsc4n3)nc3ccccc32)c1	93% (inactive)	66.1% (inactive)	78.5% (inactive)	-9.64% (inactive)	88.1	78.5	3.01% (inactive)	40% (active)
CCOC(=O)Cc1cc(=O)n2[nH]c(C)c(-c3ccc(OC)cc3)c2n1	103% (inactive)	56.1% (inactive)	92.6% (inactive)	9.51% (inactive)	83.1	92.6	-4.34% (inactive)	-1% (inactive)
CC(Sc1nnnn1C)C(=O)Nc1ccc(Oc2ccccc2)cc1 (stereo unspecified)	92% (inactive)	87.8% (inactive)	97.8% (inactive)	11% (inactive)	86.8	97.8	-7.53% (inactive)	0.97% (inactive)
CC1(C)CC(=O)C=C(NCc2ccncc2)C1	89% (inactive)	113% (inactive)	98.6% (inactive)	-26.3% (inactive)	125	98.6	-2.3% (inactive)	-3.45% (inactive)
CCOC(=O)c1sc2cccc(F)c2c1N	105% (inactive)	80.8% (inactive)	88.1% (inactive)	5.58% (inactive)	82.5	88.1	-5.45% (inactive)	6.07% (inactive)
CCN(C(=O)c1ccnc(C(C)(C)C)c1)c1ccccc1	88% (inactive)	94.4% (inactive)	79.2% (inactive)	-4.02% (inactive)	83.3	79.2	-6.85% (inactive)	2% (inactive)
O=C(CCCSc1nc2ccccc2s1)NC1=NCCS1	86% (inactive)	102% (inactive)	93.7% (inactive)	-4.02% (inactive)	97.8	93.7	-7.53% (inactive)	1.82% (inactive)
CC(=O)OC(C(=O)NC1CCCCC1)c1ccncc1 (stereo unspecified)	88% (inactive)	98% (inactive)	109% (inactive)	21.3% (inactive)	87.7	109	-0.14% (inactive)	-0.48% (inactive)
Cn1c(=O)c2c(nc(NCCNC(=O)c3ccco3)n2Cc2ccccc2Cl)n(C)c1=O	80% (inactive)	112% (inactive)	72.5% (inactive)	5.75% (inactive)	66.7	72.5	-7.57% (inactive)	-4.36% (inactive)
CC(C)NC(=O)Nc1cccs1	115% (inactive)	99.5% (inactive)	92.1% (inactive)	-3.51% (inactive)	95.6	92.1	2.47% (inactive)	-0.82% (inactive)
Cc1ccc(S(=O)(=O)N2CCN(c3nc(C)nc4sc(C)c(C)c34)CC2)cc1	95% (inactive)	108% (inactive)	99.5% (inactive)	-2.76% (inactive)	102	99.5	-3.73% (inactive)	-0.73% (inactive)
COc1ccc(-n2ncc3c(NCc4ccc5c(c4)OCO5)ncnc32)cc1	92.5% (inactive)	49.8% (inactive)	6.44% (active)	-11% (inactive)	17.4	6.44	-3.55% (inactive)	3.71% (inactive)
CCCC(OC(=O)CN1C(=O)COc2ccccc21)C(=O)NC1CCCC1 (stereo unspecified)	63% (inactive)	107% (inactive)	91.7% (inactive)	1.34% (inactive)	90.3	91.7	-7.12% (inactive)	3.09% (inactive)
O=C(Nc1ccccc1C(=O)O)c1cccc(NC(=O)c2ccc(Br)o2)c1	91% (inactive)	80% (inactive)	102% (inactive)	7.51% (inactive)	94.4	102	-10.8% (inactive)	-1.82% (inactive)
c1cncc(C2Nc3ccccc3-c3nc4ccccc4n32)c1 (stereo unspecified)	90% (inactive)	98.1% (inactive)	78.7% (inactive)	-12.2% (inactive)	90.9	78.7	-2.53% (inactive)	0.91% (inactive)
Cc1nn(C)c(C)c1NC(=O)CSc1nc(Cc2ccccc2)nc2c1cnn2-c1ccccc1	116% (inactive)	88% (inactive)	78.8% (inactive)	0.07% (inactive)	78.7	78.8	-2.05% (inactive)	5.48% (inactive)
CC(=O)NCCCCCCNC(C)=O	125% (inactive)	100% (inactive)	94.5% (inactive)	5.61% (inactive)	88.9	94.5	4.94% (inactive)	-1.17% (inactive)

Structure (SMILES)	viability [1]	viability [2]	viability [3]	differential viability (reversal) ([4]; H69AR cells + 2 uM doxorubicin)	viability [4, 7] [%]	viability [4, 8] [%]	inhibition [5]	inhibition [6]
CC1=C(C(=O)N2CCOCC2)C(c2ccccc2F)C2=C(CCCC2=O)N1 (stereo unspecified)	110% (inactive)	104% (inactive)	98.8% (inactive)	-2.68% (inactive)	101	98.8	-2.88% (inactive)	0.91% (inactive)
COc1ccccc1NC(=O)CSc1nnc(Cn2nnc(-c3ccccc3)n2)n1-c1ccccc1	63% (inactive)	88.7% (inactive)	87.4% (inactive)	-5.36% (inactive)	92.8	87.4	-5.75% (inactive)	-1.45% (inactive)
COC(=O)c1ccccc1NC(=O)CN1CCC(n2nnc3cc(F)ccc32)CC1	64% (inactive)	94.9% (inactive)	100% (inactive)	10.3% (inactive)	89.7	100	-6.16% (inactive)	-1.27% (inactive)
COCCNC(=O)c1snc2ccc(Cl)cc12	89% (inactive)	83.4% (inactive)	102% (inactive)	10.2% (inactive)	91.5	102	4.42% (inactive)	4.43% (inactive)
Cc1ccc(N2CCN(CCc3nc4cc(NS(C)(=O)=O)ccc4n3C)CC2)cc1	104% (inactive)	110% (inactive)	90.1% (inactive)	3.72% (inactive)	86.4	90.1	-6.75% (inactive)	-5.74% (inactive)
O=c1c2[nH]c3ccc(Cl)cc3c2ncn1Cc1ccccn1	94% (inactive)	107% (inactive)	101% (inactive)	13.4% (inactive)	87.9	101	-3.33% (inactive)	-3.27% (inactive)
CCNc1ccc(S(=O)(=O)C(F)(F)F)cc1NC(=O)C12CCC(CC1)C2	102% (inactive)	102% (inactive)	92.3% (inactive)	-3.33% (inactive)	95.7	92.3	1.78% (inactive)	2% (inactive)
C[N+](C)(C)CCCCCCCCCC[N+](C)(C)C	106% (inactive)	100% (inactive)	104% (inactive)	13.9% (inactive)	90	104	1.69% (inactive)	-1.5% (inactive)
CC1CN(C(=O)CSc2nnc(-c3ccc(Cl)cc3)n2C)CC(C)O1 (stereo unspecified)	78% (inactive)	110% (inactive)	99.5% (inactive)	5.23% (inactive)	94.2	99.5	-6.08% (inactive)	2.91% (inactive)
CC(=O)/C(C[N+]1(C)CCCCC1)=N\O	107% (inactive)	103% (inactive)	105% (inactive)	18.9% (inactive)	85.6	105	-6.13% (inactive)	0.55% (inactive)
CCCN(CC1CC1)C(=O)Nc1ccccc1C	94% (inactive)	101% (inactive)	104% (inactive)	12.2% (inactive)	92.2	104	-1.04% (inactive)	-12.9% (inactive)
Cc1cccc(NC(=O)c2ccc3ccccc3n2)n1	91% (inactive)	86.6% (inactive)	76.3% (inactive)	-18.1% (inactive)	94.3	76.3	-0.13% (inactive)	-1.83% (inactive)
CN/C=C1\C(=O)C(C)(C)Oc2ccc3ccc(=O)oc3c21	112% (inactive)	91.5% (inactive)	87.9% (inactive)	0.24% (inactive)	87.7	87.9	-6.53% (inactive)	0.18% (inactive)
CC(=O)N1CCc2cc(S(=O)(=O)NCCC(=O)NC3CCCc4ccccc43)ccc21 (stereo unspecified)	113% (inactive)	112% (inactive)	88.9% (inactive)	-1.16% (inactive)	90	88.9	-4% (inactive)	-3.27% (inactive)
CCN(CC(=O)NC1CCS(=O)(=O)C1)C(=O)C(c1ccccc1)c1ccccc1 (stereo unspecified)	119% (inactive)	102% (inactive)	102% (inactive)	14.2% (inactive)	88.2	102	-5.14% (inactive)	-2.91% (inactive)
O=C(O)C1CCCN1C(=O)c1cccs1 (stereo unspecified)	114% (inactive)	88.3% (inactive)	103% (inactive)	3.11% (inactive)	100	103	3.15% (inactive)	-2.58% (inactive)
Cc1cc(C(=O)Nc2nc3c(s2)CCCC3)cs1	93% (inactive)	67.5% (inactive)	91.9% (inactive)	14% (inactive)	77.8	91.9	-0.14% (inactive)	-7.58% (inactive)
CC(C)c1ccc(CNc2ccc(N3CCOCC3)cc2)cc1	74% (inactive)	81.7% (inactive)	88.4% (inactive)	0.93% (inactive)	87.5	88.4	-6.89% (inactive)	-5.82% (inactive)
